Measurements from different studies.
Each line is one published result; the experiments were not run side by side.
Organism: Mycobacterium tuberculosis
Observed: microbial growth

For CO[C@H]1/C=C/O[C@@]2(C)Oc3c(C)c(O)c4c(O)c(c(/C=N/N5CCN(C)CC5)c(O)c4c3C2=O)NC(=O)/C(C)=C\C=C\[C@H](C)[C@H](O)[C@@H](C)[C@@H](O)[C@@H](C)[C@H](OC(C)=O)[C@@H]1C, the MIC was 0.05 µg/mL (resazurin; ATCC35801 ERDMAN; 7 days).
For CCOC(=O)c1c(NC(=O)c2cc(C(F)(F)F)cc(C(F)(F)F)c2)sc2c1CCN(CC)C2, the MIC was > 200 µM (resazurin; H37RV).
The MIC of CC[C@@H](CO)NCCN[C@@H](CC)CO is reported as 0.8 µg/mL (H37RV; 7 days).
With O=C1c2cccc(O)c2C(=O)c2c(O)cc(CO)cc21 the MIC was > 320 µM (resazurin; H37RV).
With CO[C@H]1/C=C/O[C@@]2(C)Oc3c(C)c(O)c4c(O)c(c(/C=N/N5CCN(C)CC5)c(O)c4c3C2=O)NC(=O)/C(C)=C\C=C\[C@H](C)[C@H](O)[C@@H](C)[C@@H](O)[C@@H](C)[C@H](OC(C)=O)[C@@H]1C the MIC was 0.17 µg/mL (H37RV; 14 days).
CCOC(=O)c1c(NC(=O)c2cc(C(F)(F)F)cc(C(F)(F)F)c2)sc2c1CCN(C(=O)OC(C)(C)C)C2 gave an MIC of < 100 µM (resazurin; H37RV).
The MIC of COc1cccc2c1C(=O)c1c(O)c3c(c(O)c1C2=O)C[C@@](O)(C(=O)CO)C[C@@H]3O[C@H]1C[C@H](N)[C@H](O)[C@H](C)O1 is reported as 5 µM (resazurin; H37RV).
CC[C@@H](CO)NCCN[C@@H](CC)CO gave an MIC of 0.78 µg/mL (H37RV; 14 days).
The MIC of CCN1CCc2c(sc(N)c2C(=O)NC23CC4CC(CC(C4)C2)C3)C1 is reported as > 200 µM (resazurin; H37RV).
O=C(O)c1cc(O)c2c(c1)C(=O)c1cccc(O)c1C2=O gave an MIC of > 320 µM (resazurin; H37RV).
